# Test results reported in ChEMBL document CHEMBL4808167, “Design, Synthesis, and Evaluation of Small Molecule Gαq/11 Protein Inhibitors for the Treatment of Uveal Melanoma” (J Med Chem, 2021).
# The source made the active and inactive calls. No cut-off for these calls is given here.
# How the values were obtained:
# [1] = tested on: 921; test: Antiproliferative activity against human 92.1 cells assessed as inhibition of cell growth at 10 to 15 uM after 72 hrs by CKK8 assay; assay type: functional, cell-based; settings: dose 10-15 µM
# [2] = Clearance in ICR mouse at 10 mg/kg, iv measured upto 24 hrs by LC-MS/MS analysis; assay type: ADME, organism-based; settings: in vivo
# How it was run: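 Single dose in male ICR mice, 10 mg/kg iv or 30 mg/kg po, dissolved in 5% DMSO/95% saline. Blood drawn by catheter at 0, 5, 15, 30 min and 1, 2, 4, 6, 8, 24 h. Plasma spun 6800g 6 min at 2−8 °C, stored −80 °C, quantified by LC−MS/MS. Noncompartmental parameters, mean ± SD, n = 6.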
# [3] = Induction of apoptosis in human 921 cells assessed as necrotic cells at 15 uM after 48 hrs by Annexin-V-FITC/propidium iodide staining based flow cytometry (reference value: 0.26%); assay type: functional
# [4] = MRT(0 to t) in ICR mouse at 30 mg/kg, po measured upto 24 hrs by LC-MS/MS analysis; assay type: ADME, organism-based; settings: in vivo
# How it was run: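 Single-dose PK in male ICR mice (n = 6): 10 mg/kg iv or 30 mg/kg po, vehicle 5% DMSO/95% saline. Blood (30 μL) by catheter at 0, 5, 15, 30 min and 1, 2, 4, 6, 8, 24 h; plasma by centrifugation, stored −80 °C, measured by LC–MS/MS. Parameters from noncompartmental analysis, mean SD.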
# [5] = tested on: MP41; test: Inhibition of colony formation in human MP41 cells at 5 to 15 uM after 9 days by crystal violet staining based light microscopic analysis; assay type: functional, cell-based; settings: dose 5-15 µM, time 9.0 day
# How it was run: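 Cells seeded 4 × 10³/well, incubated overnight at 37 °C, 5% CO₂, then exposed to compound for 9 days until colonies visible, medium and inhibitor replaced every 3 days. Fixed in 4% paraformaldehyde 15 min, crystal violet-stained 30 min, colonies counted. Repeated twice.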
# [6] = Toxicity in nude BALB/c mouse xenografted with human MP41 cells assessed as morphological changes in heart tissue at 10 to 30 mg/kg, ip administered once daily for 21 days and measured every 3 days by HE staining based assay; assay type: organism-based; settings: in vivo, 504 h, dose 10-30 mg/kg, time 21 day
# How it was run: (§1)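 Nude BALB/c mice bearing serially passaged MP41 tumour slices (tertiary recipients, n = 8/group, randomized) dosed ip daily for 21 days at 10 or 30 mg/kg/d or vehicle. Body weight monitored every 3 days. Tissues collected at sacrifice, fixed in 4% paraformaldehyde 24 h, paraffin-embedded, H&E stained, viewed at ×100.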
# [7] = tested on: 921; test: Inhibition of cell invasion in human 921 cells at 5 to 15 uM incubated for 48 hrs by transwell assay; assay type: functional, cell-based; settings: dose 5-15 µM
# How it was run: (§2)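 92.1 or MP41 cells (1 × 10⁴/well) seeded in serum-free medium in the upper transwell chamber, with 20% FBS medium below. Left overnight, then treated 48 h. Non-migrated cells swabbed off; cells on the lower side stained with crystal violet 30 min and counted by light microscopy (×40 for migration, ×100 for invasion). Mean ± SD, n = 3.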
# [8] = Toxicity in nude BALB/c mouse xenografted with human MP41 cells assessed as effect on body weight at 10 to 30 mg/kg, ip administered once daily for 21 days and measured every 3 days; assay type: organism-based; settings: in vivo, 504 h, dose 10-30 mg/kg, time 21 day; how it was run: as §1
# [9] = Toxicity in nude BALB/c mouse xenografted with human MP41 cells assessed as morphological changes in liver tissue at 10 to 30 mg/kg, ip administered once daily for 21 days and measured every 3 days by HE staining based assay; assay type: organism-based; settings: in vivo, 504 h, dose 10-30 mg/kg, time 21 day; how it was run: as §1
# [10] = Induction of apoptosis in human 921 cells assessed as late apoptotic cells at 15 uM after 48 hrs by Annexin-V-FITC/propidium iodide staining based flow cytometry (reference value: 2.52%); assay type: functional
# [11] = target: T1, GNAQ/GNA11 (Homo sapiens, UniProt P50148+P29992); test: Inhibition of Galphaq/11 (unknown origin) expressed in CHO cells coexpressing M1 receptor assessed as reduction in carbachol-induced IP1 accumulation preincubated for 1 hr followed by carbachol stimulation and measured after 1 hr by HTRF assay; assay type: cell-based
# T1 sequence (P50148 whole entry): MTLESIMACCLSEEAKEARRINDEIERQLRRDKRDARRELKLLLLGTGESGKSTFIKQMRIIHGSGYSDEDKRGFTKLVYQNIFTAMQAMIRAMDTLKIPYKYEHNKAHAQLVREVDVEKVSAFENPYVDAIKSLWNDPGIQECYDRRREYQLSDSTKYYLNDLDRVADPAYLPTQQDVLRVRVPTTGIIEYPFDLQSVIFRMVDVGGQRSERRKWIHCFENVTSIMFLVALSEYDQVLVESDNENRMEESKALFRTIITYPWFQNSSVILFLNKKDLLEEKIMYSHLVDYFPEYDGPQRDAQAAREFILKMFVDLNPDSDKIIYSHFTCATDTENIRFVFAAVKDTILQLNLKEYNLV
# T1 sequence (P29992 whole entry): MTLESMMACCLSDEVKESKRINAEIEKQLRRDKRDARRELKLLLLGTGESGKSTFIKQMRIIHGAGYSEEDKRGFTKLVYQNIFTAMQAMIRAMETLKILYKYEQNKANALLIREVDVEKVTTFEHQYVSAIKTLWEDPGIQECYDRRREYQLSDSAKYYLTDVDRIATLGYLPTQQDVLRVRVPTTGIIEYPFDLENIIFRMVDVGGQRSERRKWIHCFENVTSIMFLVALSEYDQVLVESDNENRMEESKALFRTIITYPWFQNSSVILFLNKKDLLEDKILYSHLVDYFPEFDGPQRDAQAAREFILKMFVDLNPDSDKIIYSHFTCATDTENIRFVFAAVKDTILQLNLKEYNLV
# [12] = tested on: MP41; test: Inhibition of cell migration in human MP41 cells at 30 uM incubated for 48 hrs by Transwell migration assay; assay type: functional, cell-based
# How it was run: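 Transwell migration: 92.1 and MP41 cells (RPMI-1640, 10% FBS) seeded 1 × 10⁴/well in upper chamber in serum-free medium, 20% FBS medium below; overnight at 37 °C, then compound for 48 h. Non-migrated cells swabbed off; lower cells crystal violet-stained 30 min, counted by light microscopy. Mean SD of three independent experiments.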
# [13] = Induction of apoptosis in human MP41 cells assessed as late apoptotic cells at 30 uM after 48 hrs by Annexin-V-FITC/propidium iodide staining based flow cytometry (reference value: 3.28%); assay type: functional
# [14] = tested on: 921; test: Inhibition of cell migration in human 921 cells at 15 uM incubated for 48 hrs by transwell migration assay; assay type: functional, cell-based; how it was run: as §2
# [15] = target: T1, GNAQ/GNA11; test: Binding affinity to Galphaq/11 (unknown origin) expressed in HEK293 cells cotransfected with AT1R/Galphaq-RLuc8/ Ggamma2-venus/Gbeta1 assessed as inhibition of Ang-II induced-BRET signal preincubated for 1 hr followed by Ang-II addition by BRET assay; assay type: cell-based
# How it was run: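 HEK293 cells transiently transfected with AT₁R, Gαq-RLuc8, Gγ2-Venus and untagged Gβ1. Replated 24 h later, washed with HBS, starved 10 min, then pretreated with compound for 1 h at 37 °C. AngII added, followed by coelenterazine. BRET ratio taken as Venus emission (520−570 nm) over RLuc8 emission (370−480 nm). Mean ± SD, n = 3.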
compound,measurement,setting,value
CC[C@@H](C)[C@H](N)C(=O)N1CCn2cc(-c3ccccc3)nc2[C@@H]1CC1CCCCC1,Activity,[1],Active
same,clearance,[2],77.9 mL/min/kg
same,Activity,[3],0.36%
same,MRT last at 24 h,[4],1.88 h
same,inhibition,[5],Active
same,Activity,[6],Non-Toxic
same,inhibition,[7],Active
same,Activity,[8],Non-Toxic
same,Activity,[9],Non-Toxic
same,Activity,[10],6.99%
same,IC50,[11],22.6 µM
same,inhibition,[12],Active
same,Activity,[13],6.16%
same,inhibition,[14],Active
same,IC50,[15],55.2 µM
